Results taken from ChEMBL document CHEMBL1828575, “Design, synthesis and antiproliferative activities of biarylolefins based on polyhydroxylated and carbohydrate scaffolds” (Eur J Med Chem, 2011).

Key:
Format in all cases: functional
TK-10 = test: Antitumor activity against human TK10 cells after 48 hrs by SRB assay; conditions: TK-10, 48 h
Procedure, shortened: (§1)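 NCI60 panel cells grown in RPMI 1640 with 5% FBS and 2 mM L-glutamine, plated at 5000–40,000 cells/well and preincubated 24 h at 37 °C, 5% CO₂. Compound was added from DMSO at five concentrations, 10-fold or 1/2 log dilutions, then incubated 48 h.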

MDA-MB-435 = test: Cytotoxicity against human MDA-MB-435 cells assessed as cellular growth at 10 uM after 48 hrs by SRB assay
Procedure, shortened: (§2)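 NCI-60 panel lines grown in RPMI 1640 with 5% FBS and 2 mM L-glutamine. Plated at 5000–40,000 cells/well and preincubated 24 h at 37 °C, 5% CO₂, with time-zero plates fixed in TCA. Compounds, dissolved in DMSO and diluted in medium, were applied for 48 h. Cells were TCA-fixed (10% final for adherent, 16% for suspension) and stained with 0.4% SRB in 1% acetic acid. Dye was solubilised in 10 mM Tris base and read at 515 nm; growth was expressed as a percentage of untreated control.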

MOLT-4 = test: Antitumor activity against human MOLT4 cells after 48 hrs by SRB assay; conditions: MOLT-4, 48 h
Procedure, shortened: (§3)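 NCI60 panel in RPMI 1640 with 5% FBS and 2 mM L-glutamine. Cells were plated at 5000–40,000/well by doubling time, held 24 h, then time-zero plates were TCA-fixed. Five concentrations (10-fold or half-log dilutions of DMSO stocks) were applied for 48 h at 37 °C, 5% CO2. Cells were fixed with cold TCA (10% final adherent, 16% suspension) and stained with 0.4% SRB. Bound dye was dissolved in 10 mM Tris and read at 515 nm. GI50, TGI and LC50 were calculated per line.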

OVCAR-4 = test: Antitumor activity against human OVCAR4 cells after 48 hrs by SRB assay; conditions: OVCAR-4, 48 h; procedure, shortened: as §3
SF-539 [1] = test: Cytotoxicity against human SF539 cells assessed as cellular growth at 10 uM after 48 hrs by SRB assay; procedure, shortened: as §2
HT-29 [2] = test: Cytotoxicity against human HT-29 cells assessed as cellular growth at 10 uM after 48 hrs by SRB assay
Procedure, shortened: (§4)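 NCI60 single-dose screen of cells in RPMI 1640 with 5% FBS and 2 mM L-glutamine, preincubated 24 h at 37 °C, 5% CO₂. Cells were then exposed 48 h to compound added from DMSO stock. TCA-fixed, stained with 0.4% SRB in 1% acetic acid, dye solubilised in 10 mM Tris base and read at 515 nm. Growth is given as percent of untreated control.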

NCI/ADR-RES = test: Antitumor activity against human NCI/ADR-RES cells after 48 hrs by SRB assay; procedure, shortened: as §3
BT-549 = test: Cytotoxicity against human BT549 cells assessed as cellular growth at 10 uM after 48 hrs by SRB assay; procedure, shortened: as §4
NCI-H23 = test: Antitumor activity against human NCI-H23 cells after 48 hrs by SRB assay; conditions: NCI-H23, 48 h; procedure, shortened: as §3
DU-145 [3] = test: Antitumor activity against human DU145 cells after 48 hrs by SRB assay; conditions: DU-145, 48 h; procedure, shortened: as §3
NCI-H522 = test: Cytotoxicity against human NCI-H522 cells assessed as cellular growth at 10 uM after 48 hrs by SRB assay; procedure, shortened: as §2
K562 = test: Antitumor activity against human K562 cells after 48 hrs by SRB assay; conditions: K562, 48 h; procedure, shortened: as §3
[4] = Cytotoxicity against human NCI60 cells assessed as cellular growth at 10 uM after 48 hrs by SRB assay relative to untreated control; procedure, shortened: as §2
M14 = test: Cytotoxicity against human M14 cells assessed as cellular growth at 10 uM after 48 hrs by SRB assay; procedure, shortened: as §4
DU-145 [5] = test: Cytotoxicity against human DU145 cells assessed as cellular growth at 10 uM after 48 hrs by SRB assay; procedure, shortened: as §4
SR = test: Antitumor activity against human SR cells after 48 hrs by SRB assay; procedure, shortened: as §1
HT-29 [6] = test: Antiproliferative activity against human HT-29 cells after 48 hrs by SRB assay; conditions: HT-29, 48 h; procedure, shortened: as §3
HOP-62 = test: Cytotoxicity against human HOP62 cells assessed as cellular growth at 10 uM after 48 hrs by SRB assay; procedure, shortened: as §4
LOX IMVI = test: Antitumor activity against human LOXIMVI cells after 48 hrs by SRB assay; procedure, shortened: as §3
SF-539 [7] = test: Antitumor activity against human SF539 cells after 48 hrs by SRB assay; conditions: SF-539, 48 h; procedure, shortened: as §1
OVCAR-3 = test: Cytotoxicity against human OVCAR3 cells assessed as cellular growth at 10 uM after 48 hrs by SRB assay; procedure, shortened: as §2
OVCAR-5 = test: Antitumor activity against human OVCAR5 cells after 48 hrs by SRB assay; conditions: OVCAR-5, 48 h; procedure, shortened: as §3
SK-MEL-5 = test: Antitumor activity against human SK-MEL-5 cells after 48 hrs by SRB assay; conditions: SK-MEL-5, 48 h; procedure, shortened: as §1
[8] = read-out: LC50 (the source's name)
[9] = read-out: pLC50 (the source's name) (converted)

What does the source list for `COc1ccc(/C(=C2\O[C@@H]([C@H]3COC(C)(C)O3)[C@H]3OC(C)(C)O[C@@H]23)c2cc(OC)c(OC)c(OC)c2)cc1O`?
GI50 (TK-10; read-out: GI50): 3.66 µM; CC50 (TK-10; [8]): > 100 µM; TGI (TK-10; read-out: TGI): 86.3 µM; GI50 (TK-10; read-out: pGI50 (converted)): 36.3 µM; CC50 (TK-10; [9]): > 100 µM; TGI (TK-10; read-out: pTGI (converted)): 87.1 µM; Activity (MDA-MB-435): -10.2%; LC50 (concentration killing 50% of cells) (MOLT-4): > 100 µM; GI50 (MOLT-4; read-out: GI50): 24.2 µM; TGI (MOLT-4; read-out: TGI): > 100 µM; GI50 (MOLT-4; read-out: pGI50 (converted)): 24 µM; CC50 (MOLT-4; [9]): > 100 µM; TGI (MOLT-4; read-out: pTGI): > 100 µM; GI50 (OVCAR-4; read-out: GI50): 37.5 µM; CC50 (OVCAR-4; [8]): > 100 µM; TGI (OVCAR-4; read-out: TGI): > 100 µM; GI50 (OVCAR-4; read-out: pGI50 (converted)): 37.2 µM; CC50 (OVCAR-4; [9]): > 100 µM; TGI (OVCAR-4; read-out: pTGI (converted)): > 100 µM; Activity (SF-539 [1]): 21.53%; Activity (HT-29 [2]): 113.24%; GI50 (NCI/ADR-RES): 4.26 µM; LC50 (NCI/ADR-RES): > 100 µM; TGI (NCI/ADR-RES): 22.3 µM; Activity (BT-549): 67.52%; GI50 (NCI-H23; read-out: GI50): 21.8 µM; CC50 (NCI-H23; [8]): > 100 µM; TGI (NCI-H23; read-out: TGI): 74.9 µM; GI50 (NCI-H23; read-out: pGI50 (converted)): 20.9 µM; CC50 (NCI-H23; [9]): > 100 µM; TGI (NCI-H23; read-out: pTGI (converted)): 74.1 µM; GI50 (DU-145 [3]; read-out: GI50): 3.93 µM; CC50 (DU-145 [3]; [8]): > 100 µM; TGI (DU-145 [3]; read-out: TGI): > 100 µM; GI50 (DU-145 [3]; read-out: pGI50 (converted)): 3.89 µM; CC50 (DU-145 [3]; [9]): > 100 µM; TGI (DU-145 [3]; read-out: pTGI (converted)): > 100 µM; Activity (NCI-H522): 51.79%; GI50 (K562; read-out: GI50): 6.28 µM; CC50 (K562; [8]): > 100 µM; TGI (K562; read-out: TGI): > 100 µM; GI50 (K562; read-out: pGI50 (converted)): 6.31 µM; CC50 (K562; [9]): > 100 µM; TGI (K562; read-out: pTGI): > 100 µM; Activity [4]: 66%; Activity (M14): 19.53%; Activity (DU-145 [5]): 45.59%; GI50 (SR; read-out: GI50): 6.1 µM; CC50 (SR; [8]): > 100 µM; TGI (SR; read-out: TGI): > 100 µM; GI50 (SR; read-out: pGI50 (converted)): 6.17 µM; CC50 (SR; [9]): > 100 µM; TGI (SR; read-out: pTGI): > 100 µM; LC50 (50% net cell kill) (HT-29 [6]): > 100 µM; GI50 (HT-29 [6]; read-out: GI50): 4.1 µM; TGI (HT-29 [6]; read-out: TGI): 17.8 µM; GI50 (HT-29 [6]; read-out: pGI50 (converted)): 4.07 µM; CC50 (HT-29 [6]; [9]): > 100 µM; TGI (HT-29 [6]; read-out: pTGI (converted)): 17.8 µM; Activity (HOP-62): 91.26%; GI50 (LOX IMVI): 3.39 µM; TGI (LOX IMVI): 19.8 µM; CC50 (LOX IMVI; [8]): > 100 µM; GI50 (SF-539 [7]): 3.15 µM; TGI (SF-539 [7]): 8.75 µM; CC50 (SF-539 [7]; [8]): 86 µM; Activity (OVCAR-3): 58.27%; GI50 (OVCAR-5; read-out: GI50): 59.6 µM; CC50 (OVCAR-5; [8]): > 100 µM; TGI (OVCAR-5; read-out: TGI): > 100 µM; GI50 (OVCAR-5; read-out: pGI50 (converted)): 60.3 µM; CC50 (OVCAR-5; [9]): > 100 µM; TGI (OVCAR-5; read-out: pTGI (converted)): > 100 µM; GI50 (SK-MEL-5): 4.07 µM; LC50 (SK-MEL-5): 51.4 µM; TGI (SK-MEL-5): 15.4 µM
